# PRMT1 FP inh – blocks human protein arginine methyltransferase 1; 370,000 tested, 1.3% active; recombinant PRMT1, activity-based probe fluorescence polarization; Q99873; inhibition, % at 2.79 µM;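 active = inhibition above about 21% made by adding two undisclosed values, limit read from the data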
# LEDGF integ inh – blocks HIV-1 LEDGF/p75-dependent DNA integration; AID 743269; TR-FRET IN-LEDGF/p75 DNA integration, Eu/Cy5; inhibition, % at 3.7 µM; 370,000 tested, 0.64% active;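 active = inhibition above the screen-wide mean plus 3 SD, cut at about 13% in these data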;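 also: signal is the Cy5 over europium emission ratio at 671 and 618 nm; 0% = plate median of compound wells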
# SIAE primary – human SIAE inhibition, primary screen | Q9HAT2 | SIAE FP-Rh probe binding, fluorescence polarization | inhibition, % at 9.66 µM | 370,000 tested, 0.69% active;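 active = inhibition above a cutoff: mean of compounds within the control limits plus 3 SD of those, cut at about 17% in these data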;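 also: 0% = plate median of compound wells and 100% = probe without SIAE protein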
# Target sequence (Q9HAT2 whole entry, looked up): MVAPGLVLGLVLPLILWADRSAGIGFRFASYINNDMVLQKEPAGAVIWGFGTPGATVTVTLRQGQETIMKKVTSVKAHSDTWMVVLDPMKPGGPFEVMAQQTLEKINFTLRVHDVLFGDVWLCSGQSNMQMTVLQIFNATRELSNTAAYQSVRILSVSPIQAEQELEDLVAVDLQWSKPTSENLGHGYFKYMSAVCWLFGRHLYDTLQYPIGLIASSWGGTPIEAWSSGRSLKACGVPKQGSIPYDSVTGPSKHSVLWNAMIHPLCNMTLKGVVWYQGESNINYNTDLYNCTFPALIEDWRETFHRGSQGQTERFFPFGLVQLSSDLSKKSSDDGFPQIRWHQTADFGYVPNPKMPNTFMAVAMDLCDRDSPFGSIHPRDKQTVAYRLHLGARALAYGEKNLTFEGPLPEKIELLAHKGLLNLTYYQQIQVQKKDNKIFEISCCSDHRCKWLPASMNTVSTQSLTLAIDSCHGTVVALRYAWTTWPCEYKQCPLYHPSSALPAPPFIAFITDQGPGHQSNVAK
# MBD2 inh – MBD2-methylated oligo binding inhibition; TR-FRET, MBD2 binding to methylated oligonucleotide; inhibition, % at 4.4 µM; 370,000 tested, 0.31% active; AID 686964; in the data active = inhibition above about 13%
# TDP2 inh – TDP2 (human) inhibition, absorbance primary screen; O95551; recombinant TDP2, T5PNP hydrolysis, p-nitrophenol absorbance 415 nm; inhibition, % at 12.8 µM; 370,000 tested, 0.34% active;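 active = inhibition above the mean of all tested compounds plus 3 SD, set per campaign, cut at about 25% in these data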;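 also: 0% = DMSO with enzyme and 100% = buffer with substrate but no TDP2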
#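 Assay system: Recombinant human TDP2 | Quantity: 120 nM TDP2 per well | Incubation: 2 h at 37 °C | Signal: Epi absorbance | Evaluation: Percent inhibition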
# UHRF1 MBD2 ctr – human UHRF1 methylated DNA binding inhibitors | inhibition, % at 4.4 µM | 370,000 tested, 0.75% active | UHRF1 binding to methylated oligo, TR-FRET | AID 687016 | Q96T88;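 also: UHRF1 SRA domain binding a hemimethylated CpG hairpin DNA probe; 0% = median of test compound wells and 100% = reference inhibitor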
# UHRF1 ctr MBD2 – counter-screen for MBD2 inhibitors: human UHRF1 methylated DNA binding inhibitors; shares compounds with MBD2 inh; UHRF1 binding to methylated oligonucleotide, TR-FRET; inhibition, % at 4.4 µM; 1,000 tested, 25% active; AID 720530;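 also: UHRF1 SRA domain binding a labeled hemimethylated CpG hairpin DNA; 0% = vehicle only and 100% = reference inhibitor with vehicle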
# MBD2 DBD conf – confirmation of human MBD2-DBD methylated oligonucleotide binding inhibitors; TR-FRET MBD2-DBD binding to methylated oligonucleotide; 1,000 tested, 26% active; shares compounds with MBD2 inh; inhibition, % at 4.4 µM; in the data active = inhibition above about 14%
# The depositor's hits bear a star; · = no result given. In the library only some 3.3% were active in any assay of this set; here they are far more common. Rule as the data show it, unless noted: active = inhibition above about 21%; inactive = the rest.
SMILES,PRMT1 FP inh,LEDGF integ inh,SIAE primary,MBD2 inh,TDP2 inh,UHRF1 MBD2 ctr,UHRF1 ctr MBD2,MBD2 DBD conf
O=C(NC1CCCCC1)O[C@H]1CC[C@@]23CCCN2C(=O)CCC[C@H]3C1,-2,1,13,1,-4,-1,·,·
COC(=O)[C@]12C[C@H](CC(=O)NCCCN3CCCC3=O)C(=O)N(Cc3ccc(Cl)cc3Cl)C1=C[C@H](C1CCCC1)O[C@@H]2C,4,-4,-9,15*,-5,0,13,3
O=C(NCc1ccccc1)c1ccc2nc(N3CCOCC3)sc2c1,-2,3,0,-1,3,0,·,·
COc1ccc(-c2nn(C)c3sc(C(=O)NCCN(C)C)cc23)cc1OC,-2,-6,-6,18*,-7,28*,29*,25*
CCC(C)(C)n1nnnc1C(C(C)C)N(Cc1cccnc1)Cc1ccco1 (stereo not drawn),-2,0,13,-5,4,0,·,·
O=C(c1cccs1)n1ccc2ccc(-c3ccc4ccn(Cc5ccccc5)c4c3)cc21,3,-5,-14,2,-3,2,·,·
COC(=O)c1ccc(Cn2ccc3ccc(-c4ccc5ccn(C(=O)c6ccccc6OC)c5c4)cc32)cc1,-3,1,-3,-1,0,-1,·,·
Cc1ccc(CNC(=O)Cc2ccc(-n3cccc3)cc2)cc1,0,-1,4,1,6,-4,·,·
COc1cccc(-c2nnc(SCC(=O)OC(C)C)n2-c2ccc(Cl)cc2)c1,2,-1,0,2,-2,-3,·,·
C=CCOc1cccc(C2C(C(=O)c3ccco3)=C(O)C(=O)N2Cc2ccco2)c1 (stereo not drawn),4,6,2,-7,-14,-7,·,·
C[C@@H]1CN([C@@H](C)CO)C(=O)CCCn2cc(nn2)CO[C@H]1CN(C)C(=O)Nc1ccc(C(C)(C)C)cc1,-5,-1,5,1,3,-1,·,·
CSc1ccc(CN(C)CC(=O)NC(C)c2ccccc2)cc1 (stereo not drawn),-1,0,2,19*,1,-6,9,5
COc1ccc(C2CC(=O)C(c3ccccc3C)=CN2Cc2ccccc2)cc1 (stereo not drawn),3,-4,-1,8,2,5,·,·
COC(=O)C[C@@H]1CC[C@@H](NC(=O)C2CCC2)[C@@H](CO)O1,4,7,-2,21*,-8,23*,9,4
COC(=O)c1nnn(-c2nonc2N)c1CN1CCCC1,3,-4,-4,31*,4,2,3,3
CCN(CC(=O)Nc1c(F)cccc1F)C(=O)/C=C/c1ccc2ccccc2n1,5,10,1,30*,-7,64*,66*,58*
COc1ccc(N=Cc2ccc[nH]2)cc1,1,-7,0,22*,-3,0,7,2
CCOc1cccc(-c2nnc(SCC(=O)Nc3ccc4c(c3)OCO4)n2N)c1,3,-2,-1,-5,5,-1,·,·
Cc1ccc(S(=O)(=O)NC(=O)Nc2cccc(S(=O)(=O)N(C)C)c2)cc1,5,-1,2,56*,-3,2,6,2
O=C(COc1ccccc1)NC1=NCCS1,0,-1,-3,4,-1,0,·,·
COc1ccc(N2CCN(C(=O)c3ccc(CS(=O)c4cccc(C)c4)o3)CC2)cc1 (stereo not drawn),5,-1,2,14*,-6,23*,5,4
O=C(COC(=O)c1cc2c(s1)CCC2)Nc1ccc(F)cc1,6,8,-1,15*,-5,28*,32*,19*
COc1ccc(CCNCC(O)COc2cccc(C(C)=O)c2)cc1OC (stereo not drawn),10,2,-7,17*,16,25*,7,4

# Screens from PubChem.
